Test results from BindingDB's records for doi:10.1021/acs.jmedchem.5b01947 (Amgen, 2016).
pIC50: −log10 of the molar value. Positions of bridges follow the written chain, without caps; N, C: chain ends. Residues, ends and D or L forms follow the SMILES beside them.

Assays:
[1] = biological target: T1, Sodium channel protein type 5 subunit alpha (Homo sapiens, UniProt Q14524); experiment: Inhibition of human Nav1.5 expressed in HEK293 cells assessed as inward peak current by ion-works quattro patch clamp electrophysiology method
T1 sequence (Q14524 whole entry): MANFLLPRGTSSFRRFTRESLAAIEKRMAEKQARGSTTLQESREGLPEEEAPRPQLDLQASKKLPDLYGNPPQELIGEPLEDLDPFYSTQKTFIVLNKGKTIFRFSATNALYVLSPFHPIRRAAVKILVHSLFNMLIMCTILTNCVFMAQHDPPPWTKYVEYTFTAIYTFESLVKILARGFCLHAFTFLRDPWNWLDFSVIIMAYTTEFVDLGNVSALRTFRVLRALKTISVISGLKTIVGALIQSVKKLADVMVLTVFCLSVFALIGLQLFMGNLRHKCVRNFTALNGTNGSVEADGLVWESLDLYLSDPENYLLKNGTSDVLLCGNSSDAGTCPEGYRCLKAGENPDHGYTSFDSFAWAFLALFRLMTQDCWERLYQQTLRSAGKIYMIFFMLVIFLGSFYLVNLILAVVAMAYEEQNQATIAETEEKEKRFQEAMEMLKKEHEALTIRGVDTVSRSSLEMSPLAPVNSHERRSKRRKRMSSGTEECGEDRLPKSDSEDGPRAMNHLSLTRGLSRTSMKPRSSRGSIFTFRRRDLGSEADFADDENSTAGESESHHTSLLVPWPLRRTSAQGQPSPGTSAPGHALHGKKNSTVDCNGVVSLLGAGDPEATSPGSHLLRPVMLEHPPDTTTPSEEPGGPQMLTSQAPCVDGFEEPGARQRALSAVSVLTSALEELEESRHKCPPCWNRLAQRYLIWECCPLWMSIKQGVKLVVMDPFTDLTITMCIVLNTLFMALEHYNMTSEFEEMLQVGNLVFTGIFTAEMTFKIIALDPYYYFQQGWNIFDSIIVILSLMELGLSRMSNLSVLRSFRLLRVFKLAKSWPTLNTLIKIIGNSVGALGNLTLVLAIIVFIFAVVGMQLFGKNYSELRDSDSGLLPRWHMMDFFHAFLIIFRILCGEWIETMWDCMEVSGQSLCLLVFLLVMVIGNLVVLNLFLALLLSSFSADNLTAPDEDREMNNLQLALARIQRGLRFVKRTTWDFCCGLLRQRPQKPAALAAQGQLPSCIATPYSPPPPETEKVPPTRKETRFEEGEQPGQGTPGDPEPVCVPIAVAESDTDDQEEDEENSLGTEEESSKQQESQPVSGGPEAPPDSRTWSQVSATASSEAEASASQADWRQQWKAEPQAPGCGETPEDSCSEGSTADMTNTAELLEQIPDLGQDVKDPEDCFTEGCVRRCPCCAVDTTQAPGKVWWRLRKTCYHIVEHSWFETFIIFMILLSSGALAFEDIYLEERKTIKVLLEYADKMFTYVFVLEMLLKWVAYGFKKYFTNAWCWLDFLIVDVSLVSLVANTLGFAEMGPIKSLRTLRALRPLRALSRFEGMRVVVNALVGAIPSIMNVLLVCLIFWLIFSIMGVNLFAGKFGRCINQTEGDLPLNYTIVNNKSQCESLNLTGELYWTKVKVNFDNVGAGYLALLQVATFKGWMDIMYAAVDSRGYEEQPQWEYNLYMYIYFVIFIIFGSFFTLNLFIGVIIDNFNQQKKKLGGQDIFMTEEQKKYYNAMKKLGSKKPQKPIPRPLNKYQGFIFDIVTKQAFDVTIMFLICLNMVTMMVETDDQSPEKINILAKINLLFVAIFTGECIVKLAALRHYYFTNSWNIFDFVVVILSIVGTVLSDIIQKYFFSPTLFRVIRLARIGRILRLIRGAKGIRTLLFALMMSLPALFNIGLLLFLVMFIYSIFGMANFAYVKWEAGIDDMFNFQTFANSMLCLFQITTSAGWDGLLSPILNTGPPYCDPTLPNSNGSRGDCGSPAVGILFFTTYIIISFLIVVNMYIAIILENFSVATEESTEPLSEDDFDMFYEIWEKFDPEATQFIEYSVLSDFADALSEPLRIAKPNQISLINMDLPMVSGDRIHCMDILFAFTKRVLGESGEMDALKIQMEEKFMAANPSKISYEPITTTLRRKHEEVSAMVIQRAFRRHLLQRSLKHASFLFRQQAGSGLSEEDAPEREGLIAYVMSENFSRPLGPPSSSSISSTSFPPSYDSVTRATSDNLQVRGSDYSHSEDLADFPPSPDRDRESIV
Summary of the method: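 Stable HEK293 line expressing human NaV1.5, recorded by population patch clamp on the IonWorks Quattro.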

[2] = biological target: T1, Sodium channel protein type 5 subunit alpha; experiment: Inhibition of human Nav1.5 expressed in HEK293 cells by whole cell patch clamp electrophysiology method
Summary of the method: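 Stable HEK293 line expressing human NaV1.5. Peptides were used only at >95% purity with the correct m/z, and were quantified by chemiluminescent nitrogen detection against a caffeine standard curve.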

[3] = biological target: Sodium channel protein type 9 subunit alpha (Homo sapiens, UniProt Q15858); experiment: Inhibition of human Nav1.7 expressed in HEK293 cells by whole cell patch clamp electrophysiology method
Sequence of Sodium channel protein type 9 subunit alpha (Q15858 whole entry): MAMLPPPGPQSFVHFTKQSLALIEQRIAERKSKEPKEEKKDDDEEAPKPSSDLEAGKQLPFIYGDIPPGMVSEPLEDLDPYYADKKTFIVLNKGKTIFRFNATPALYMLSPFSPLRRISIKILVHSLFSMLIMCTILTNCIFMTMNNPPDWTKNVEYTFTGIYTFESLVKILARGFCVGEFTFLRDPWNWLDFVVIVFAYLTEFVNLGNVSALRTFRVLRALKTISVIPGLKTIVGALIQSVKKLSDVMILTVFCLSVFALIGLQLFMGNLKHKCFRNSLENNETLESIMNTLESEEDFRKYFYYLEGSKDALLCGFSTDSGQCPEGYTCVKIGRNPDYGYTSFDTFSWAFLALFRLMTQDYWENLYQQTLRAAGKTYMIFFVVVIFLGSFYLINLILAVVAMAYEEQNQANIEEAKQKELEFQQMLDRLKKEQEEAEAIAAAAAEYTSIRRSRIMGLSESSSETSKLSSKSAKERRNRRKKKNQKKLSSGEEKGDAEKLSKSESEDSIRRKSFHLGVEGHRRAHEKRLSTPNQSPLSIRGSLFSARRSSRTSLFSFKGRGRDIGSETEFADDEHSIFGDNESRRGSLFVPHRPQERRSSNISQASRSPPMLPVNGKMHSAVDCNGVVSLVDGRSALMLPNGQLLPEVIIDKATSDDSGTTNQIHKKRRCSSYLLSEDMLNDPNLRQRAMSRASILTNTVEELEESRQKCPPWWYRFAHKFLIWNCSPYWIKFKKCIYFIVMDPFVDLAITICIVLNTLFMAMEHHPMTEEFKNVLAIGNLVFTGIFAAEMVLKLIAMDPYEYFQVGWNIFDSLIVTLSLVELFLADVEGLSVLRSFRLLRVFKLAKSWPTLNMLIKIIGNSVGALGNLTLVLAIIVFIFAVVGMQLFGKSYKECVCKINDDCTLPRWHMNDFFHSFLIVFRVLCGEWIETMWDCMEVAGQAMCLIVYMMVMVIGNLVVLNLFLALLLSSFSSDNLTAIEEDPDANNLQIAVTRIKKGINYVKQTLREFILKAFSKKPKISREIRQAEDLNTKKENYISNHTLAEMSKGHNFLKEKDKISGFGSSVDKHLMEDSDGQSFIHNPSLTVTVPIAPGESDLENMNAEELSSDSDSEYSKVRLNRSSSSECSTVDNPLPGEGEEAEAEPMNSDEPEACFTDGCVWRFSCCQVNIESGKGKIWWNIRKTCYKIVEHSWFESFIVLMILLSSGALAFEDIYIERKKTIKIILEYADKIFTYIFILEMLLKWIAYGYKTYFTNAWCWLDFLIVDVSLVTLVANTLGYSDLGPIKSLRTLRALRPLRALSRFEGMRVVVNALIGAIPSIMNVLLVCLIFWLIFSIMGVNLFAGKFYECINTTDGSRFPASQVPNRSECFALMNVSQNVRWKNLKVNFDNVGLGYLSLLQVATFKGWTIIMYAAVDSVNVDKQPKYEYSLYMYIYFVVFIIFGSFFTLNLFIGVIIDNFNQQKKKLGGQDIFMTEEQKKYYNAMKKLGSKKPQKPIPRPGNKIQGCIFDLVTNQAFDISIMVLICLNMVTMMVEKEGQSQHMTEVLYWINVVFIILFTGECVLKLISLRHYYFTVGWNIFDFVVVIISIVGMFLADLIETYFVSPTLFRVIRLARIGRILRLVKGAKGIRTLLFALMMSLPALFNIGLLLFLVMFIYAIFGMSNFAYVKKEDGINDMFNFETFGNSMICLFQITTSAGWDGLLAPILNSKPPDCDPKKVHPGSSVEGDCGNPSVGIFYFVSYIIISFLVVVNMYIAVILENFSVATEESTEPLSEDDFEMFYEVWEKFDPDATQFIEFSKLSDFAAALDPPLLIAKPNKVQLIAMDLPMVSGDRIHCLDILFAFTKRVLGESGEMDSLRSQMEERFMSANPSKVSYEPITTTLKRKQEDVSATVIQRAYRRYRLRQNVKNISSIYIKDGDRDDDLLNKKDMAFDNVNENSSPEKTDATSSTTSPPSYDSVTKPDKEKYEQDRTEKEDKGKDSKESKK

Row | Structure (SMILES) | pIC50 [1] | pIC50 [2] | pIC50 [3]
1 | CC[C@H](C)[C@@H]1NC(=O)[C@@H]2CSSC[C@@H]3NC(=O)[C@H](C(C)C)NC(=O)[C@H](CC(C)C)NC(=O)[C@H](CC(N)=O)NC(=O)[C@@H]4CCCN4C(=O)[C@H](CCCNC(=N)N)NC(=O)[C@H](CSSC[C@H](NC(=O)[C@@H](N)CC(=O)O)C(=O)N[C@@H](CC(C)C)C(=O)NCC(=O)N[C@@H](Cc4ccccc4)C(=O)N[C@@H](CCSC)C(=O)N[C@@H](CCCNC(=N)N)C(=O)N[C@@H](CCCCN)C(=O)N2)NC(=O)[C@H](CSSC[C@@H](C(=O)N[C@@H](CCCCN)C(=O)N[C@@H](Cc2ccc(O)cc2)C(=O)N[C@H](C(=O)N[C@@H](Cc2ccccc2)C(=O)N[C@@H](Cc2c[nH]c4ccccc24)C(N)=O)C(C)C)NC(=O)[C@H](Cc2c[nH]c4ccccc24)NC(=O)[C@H](CCCCN)NC(=O)[C@H](Cc2c[nH]cn2)NC(=O)[C@H]([C@@H](C)O)NC(=O)[C@H](CCCNC(=N)N)NC(=O)[C@H](CO)NC3=O)NC(=O)[C@H](CCCCN)NC(=O)[C@H](CC(=O)O)NC(=O)[C@H](CC(N)=O)NC(=O)[C@H](CC(=O)O)NC(=O)[C@@H]2CCCN2C1=O | < 5.30 | 5.57 | 8.00
2 | CC[C@H](C)[C@@H]1NC(=O)[C@@H]2CSSC[C@@H]3NC(=O)[C@H](C(C)C)NC(=O)[C@H](CC(C)C)NC(=O)[C@H](CC(N)=O)NC(=O)[C@@H]4CCCN4C(=O)[C@H](CCCNC(=N)N)NC(=O)[C@H](CSSC[C@H](NC(=O)[C@@H](N)CC(=O)O)C(=O)N[C@@H](CCC(=O)O)C(=O)NCC(=O)N[C@@H](Cc4ccccc4)C(=O)N[C@@H](CCSC)C(=O)N[C@@H](CCCNC(=N)N)C(=O)N[C@@H](CCCCN)C(=O)N2)NC(=O)[C@H](CSSC[C@@H](C(=O)N[C@@H](CCCCN)C(=O)N[C@@H](Cc2ccc(O)cc2)C(=O)N[C@H](C(=O)N[C@@H](Cc2ccccc2)C(N)=O)C(C)C)NC(=O)[C@H](Cc2c[nH]c4ccccc24)NC(=O)[C@H](CCCCN)NC(=O)[C@H](Cc2cnc[nH]2)NC(=O)[C@H]([C@@H](C)O)NC(=O)[C@H](CCCNC(=N)N)NC(=O)[C@H](CO)NC3=O)NC(=O)[C@H](CCCCN)NC(=O)[C@H](CC(=O)O)NC(=O)[C@H](CC(N)=O)NC(=O)[C@H](CC(=O)O)NC(=O)[C@@H]2CCCN2C1=O (H-DCEGFMRKCIPDNDKCCRPNLVCSRTHKWCKYVF-NH2; disulfide 2-17, 9-23, 16-30) | < 5.30 |  | 
